# Ends that are not written are not given here.
# Target: H-2K^b (Mus musculus, UniProt P01901)
# Assay: MHC peptide-binding assay, purified H-2K^b
# Outline: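 Radiolabelled (chloramine-T) reference peptide at 0.1-1 nM is incubated at room temperature for 2 days with purified MHC (1 µM to 1 nM), 1-3 µM human β2-microglobulin and protease inhibitors. MHC-peptide complexes are captured on plates coated with Y3 (anti-H-2K^b) antibody, and bound cpm are read by microscintillation counting. Test peptides are ≥95% pure by reverse-phase HPLC.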
# H-2K^b, sequence (P61769 21-119): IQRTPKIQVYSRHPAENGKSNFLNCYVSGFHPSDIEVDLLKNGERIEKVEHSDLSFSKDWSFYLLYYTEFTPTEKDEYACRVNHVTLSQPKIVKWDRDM
# H-2K^b, sequence (P01901 22-369): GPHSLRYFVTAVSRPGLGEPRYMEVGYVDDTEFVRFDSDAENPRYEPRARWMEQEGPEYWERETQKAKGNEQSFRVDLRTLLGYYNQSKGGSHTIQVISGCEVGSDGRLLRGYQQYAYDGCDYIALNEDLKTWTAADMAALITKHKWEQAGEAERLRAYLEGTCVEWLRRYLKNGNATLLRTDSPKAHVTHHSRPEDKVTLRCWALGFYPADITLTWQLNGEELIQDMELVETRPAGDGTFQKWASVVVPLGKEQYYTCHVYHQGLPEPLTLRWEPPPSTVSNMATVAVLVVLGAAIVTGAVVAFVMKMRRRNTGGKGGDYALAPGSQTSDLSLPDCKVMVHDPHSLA
row,Compound,IC50 [µM]
1,CC(C)C[C@H](NC(=O)[C@H](CO)NC(=O)[C@@H](NC(=O)[C@H](CC(N)=O)NC(=O)[C@@H](NC(=O)[C@H](CO)NC(=O)[C@@H](N)CO)C(C)C)C(C)C)C(=O)N[C@H](C(=O)O)[C@@H](C)O [NS4B59-66],< 2
2,FSLGVLGM [NS2A8-15],< 2
3,LAVTIMAIL [NS2A145-153],< 2
4,RMLINRFTM [NS5_237-245],< 2
5,TAIANQATV [NS4B66-74],< 2
6,VSWTMKIL [Epitope E451-458],0.458

# Target: H-2D^b (Mus musculus, UniProt P01899)
# Assay: MHC peptide-binding assay, purified H-2D^b
# H-2D^b, sequence (P01899 25-362): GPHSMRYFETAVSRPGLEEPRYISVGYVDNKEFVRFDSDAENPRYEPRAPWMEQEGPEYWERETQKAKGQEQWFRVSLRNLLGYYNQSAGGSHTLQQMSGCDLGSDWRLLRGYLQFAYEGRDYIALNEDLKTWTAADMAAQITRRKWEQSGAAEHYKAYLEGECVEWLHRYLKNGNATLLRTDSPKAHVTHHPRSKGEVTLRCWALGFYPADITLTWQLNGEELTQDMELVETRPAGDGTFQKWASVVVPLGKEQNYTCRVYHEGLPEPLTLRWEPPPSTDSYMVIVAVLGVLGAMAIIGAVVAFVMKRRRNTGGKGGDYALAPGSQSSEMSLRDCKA
# H-2D^b, sequence (P61769 21-119, further chain): as the sequence (P61769 21-119) above
row,Compound,IC50 [µM]
1,MTMRCIGI [Epitope E-2-6],< 2
2,RALIFILL [Epitope M60-67],< 2
3,VSWTMKIL [Epitope E451-458],< 2
